# Shown are actives, neighbours in structure and some others; about 5.3% of the full set was active somewhere.
# Mdm2-MdmX inh = disrupts the human Mdm2-MdmX interaction. SaOS-2 split-luciferase Mdm2/MdmX complementation, luminescence. inhibition, % at 8 µM. hit rate 3% among 330,000. AID 485346;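 active = inhibition of at least 50% at 8 µM in the primary screen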
# Target sequence (O15151 whole entry, looked up): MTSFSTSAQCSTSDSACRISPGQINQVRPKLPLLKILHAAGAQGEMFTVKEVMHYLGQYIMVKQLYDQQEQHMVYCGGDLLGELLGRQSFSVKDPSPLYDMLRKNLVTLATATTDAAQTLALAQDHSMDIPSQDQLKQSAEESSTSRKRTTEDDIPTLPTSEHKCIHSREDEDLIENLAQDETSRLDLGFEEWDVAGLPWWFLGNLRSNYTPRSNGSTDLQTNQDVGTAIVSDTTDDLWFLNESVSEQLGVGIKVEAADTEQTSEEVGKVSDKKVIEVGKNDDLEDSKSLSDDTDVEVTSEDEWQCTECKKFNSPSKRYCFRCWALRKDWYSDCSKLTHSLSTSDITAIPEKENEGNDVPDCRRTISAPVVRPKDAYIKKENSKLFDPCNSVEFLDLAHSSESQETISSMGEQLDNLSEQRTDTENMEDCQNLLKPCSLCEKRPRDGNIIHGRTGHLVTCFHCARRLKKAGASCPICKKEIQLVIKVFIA
# Target sequence (Q00987 whole entry, looked up): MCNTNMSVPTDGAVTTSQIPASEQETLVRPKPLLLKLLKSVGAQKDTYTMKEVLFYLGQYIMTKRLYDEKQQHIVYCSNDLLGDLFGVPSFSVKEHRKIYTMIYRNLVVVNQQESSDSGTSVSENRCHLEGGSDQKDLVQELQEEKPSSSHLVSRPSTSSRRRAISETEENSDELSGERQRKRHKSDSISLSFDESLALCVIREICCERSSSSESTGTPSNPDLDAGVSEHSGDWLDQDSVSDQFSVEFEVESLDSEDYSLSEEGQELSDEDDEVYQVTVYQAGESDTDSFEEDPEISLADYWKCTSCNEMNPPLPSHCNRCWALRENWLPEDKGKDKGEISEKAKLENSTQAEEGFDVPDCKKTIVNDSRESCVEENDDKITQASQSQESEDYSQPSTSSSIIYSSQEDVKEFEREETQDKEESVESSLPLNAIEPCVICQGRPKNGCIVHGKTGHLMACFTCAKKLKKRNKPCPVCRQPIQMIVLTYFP
# Beta apoptosis = beta cell apoptosis inhibition; protection from apoptosis, % (test concentration not listed); INS-1E cytokine-induced death, ATP luminescence, 48 h; percent of positive-control rescue, neutral wells zero; hit rate 0.8% among 300,000;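 active = Every replicate reaches about 75%, or at least half do and their mean reaches it too, limit read from the data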;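 also: 0% = cytokine-treated negative control wells and 100% = positive control rescue; higher means more ATP so stronger rescue from cytokine killing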
# CSC inhib = cancer stem cell inhibition; cancer stem cell-like cells viability, luminescence; inhibition, % at 7.5 µM; hit rate 1.1% among 300,000; AID 2717; in the data active = inhibition above about 75%; tested in HMLE shEcad cells
# T cruzi inh = T. cruzi replication inhibition; T. cruzi beta-gal in NIH3T3, luminescence, 90 h; inhibition, % (concentration not given with the values); hit rate 1.4% among 300,000; AID 1885;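 active = mean inhibition across valid replicates above about 55%, limit read from the data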;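 also: signal also drops with host cell toxicity which is not excluded here; 0% = plate median of DMSO wells and 100% = zero luminescence signal; higher percent means less beta-gal luminescence so fewer parasites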
#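 compound dosing = single 50 nL compound addition per well in DMSO | material = NIH/3T3 host cells with β-galactosidase reporter T. cruzi | input = 5,000 host fibroblasts per well | timing = ≥90 h infection period, 3 h prior cell attachment | read-out basis = percent inhibition of parasite-derived β-gal signal | detection = GalScreen β-gal luminescence, detergent lysis, 60 min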
# Calb FLC = C. albicans growth modulation with fluconazole. C. albicans CaCi-2 (fluconazole-resistant clinical isolate) + fluconazole, Alamar Blue growth, 48 h. growth inhibition, % (concentration not given with the values). hit rate 0.57% among 300,000. AID 1979;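 active = growth inhibition above about 58% in most replicates, limit read from the data, passing the limit was not always enough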;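 also: all wells also contain fluconazole at 8 µg/ml as a sub-toxic cotreatment; 0% = median of DMSO wells and 100% = median of geldanamycin control wells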
# NLRP3 yeast inh = blocks the NALP3 inflammasome reconstituted in yeast; AID 2825; hit rate 0.39% among 330,000; inhibition, % at 10 µM; Yeast reconstituted NLRP3/ASC/caspase-1, beta-gal luminescence, 24 h;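 active = inhibition of 50% or more; inactive = inhibition below 50%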;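 also: plate controls were induced DMSO wells for no effect and uninduced yeast grown without galactose for full effect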
# Mdm2 MdmX conf = human Mdm2/MdmX binding inhibition, confirmed; shares compounds with Mdm2-MdmX inh; luminescent assay; inhibition, % at 8 µM; hit rate 55% among 10,000; AID 489028; in the data active = inhibition above about 40%
# FLuc counter = full-length luciferase inhibition in Mdm2/MdmX counter-screen; hit rate 77% among 6,200; inhibition, % at 8 µM; shares compounds with Mdm2-MdmX inh; SaOS-2 full-length luciferase counterscreen, luminescence;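 active = mean inhibition at 8 µM reaching about 37%, which flags the compound as non-specific, limit read from the data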;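 also: p53-null SaOS-2 cells with luciferase driven by a doxycycline-inducible promoter; compound on cells about two nights before reading with doxycycline added after day one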
# * marks the source's active call; other numbers are inactive results; u = inconclusive; x = no result given.
SMILES,Mdm2-MdmX inh,Beta apoptosis,CSC inhib,T cruzi inh,Calb FLC,NLRP3 yeast inh,Mdm2 MdmX conf,FLuc counter
O=[N+]([O-])c1cc(C(F)(F)F)ccc1Sc1nccn1Cc1ccccc1,-16,-2,0,10,5,8,x,x
COc1cc(Br)c(/C=C/c2ccc3cccc(O)c3n2)cc1OC,74*,9,17,57*,-2,0,52*,47*
CCOc1ccc(-c2n[nH]c(C)c2Oc2ccccc2OC)c(O)c1,29,-5,9,-13,-32,12,x,x
CCCCn1c(=O)[nH]c(=O)c2c(C(=O)OCC)cc(-c3ccc(OC(F)F)cc3)nc21,57*,10,x,16,2,21,32,x
CC1=C(/C=C/C(C)=C/C=C/C(C)=C/C(=O)Nc2ccc(O)cc2)C(C)(C)CCC1,87*,-1,104*,x,x,26,8,x
CSC1=NC(C(Cl)(Cl)Cl)N=C(c2ccc(C)cc2)N1 (centres undefined),72*,5,57,-4,-4,35,70*,67*
CCCn1c(=O)c2sccc2n2c(CCCC(=O)NC3CCN(Cc4ccccc4)CC3)nnc12,7,8,0,16,0,15,x,x
Cc1ccc(-n2c(N)c(C(=O)N3CCN(C)CC3)sc2=S)cc1,-17,-3,-9,6,7,-5,x,x
O=C(Nc1ccc(S(=O)(=O)NCCc2ccccc2)cc1)c1ccc(Br)o1,26,x,-9,-6,-28,-17,x,x
COC(=O)c1ccc(C(=O)Nc2ccc3nc(-c4ccncc4)[nH]c3c2)cc1,-7,x,x,-17,11,0,x,x
O=C(/C=C/c1cccc([N+](=O)[O-])c1)NCCN1C(=O)S/C(=C\c2ccc(F)cc2)C1=O,-30,0,-30,6,0,13,x,x
CCc1noc(C)c1C(=O)OCC(=O)Nc1c(F)cccc1F,0,2,-8,-7,2,13,x,x
Nc1nc(-c2cc(O)ccc2[N+](=O)[O-])cc(-c2ccccc2)c1[N+](=O)[O-],65*,63,13,-3,-1,28,57*,54*
NC(=O)c1nsc(C(=O)N(c2ccccc2F)C(C(=O)NCc2ccc(F)cc2)c2ccc(O)cc2)c1N (centres undefined),65*,10,x,-36,1,11,63*,81*
CCCCN(CCCC)S(=O)(=O)c1ccc(C(=O)Nc2nnc(COC)o2)cc1,59*,6,22,15,88*,-9,22,x
CCOc1ccc(Br)cc1/C(C)=N\NC1=NCCN1,70*,28,39,1,-15,17,55*,56*
CCC(=O)NNC(=O)Cc1c(C)n(C(=O)c2ccc(Cl)cc2)c2ccc(OC)cc12,15,-11,-3,-6,-1,10,x,x
Cc1ccc(C)c(NC(=S)N2CCCC2)c1,28,-4,-11,-16,-4,5,x,x
CC(=O)c1cc(Cl)ccc1OCC(=O)NC1CCCC1,7,x,x,x,x,44,x,x
COc1ccc(N(C(=O)c2ccccc2C)S(=O)(=O)c2cccs2)cc1,59*,13,u,-15,4,-6,53*,105*
O=C(Nc1ccn(Cc2ccccc2F)n1)c1ccc(COc2cccc(Br)c2)cc1,-41,0,48,35,-3,13,x,x
CCn1c(=O)cc(SCC(=O)N2CCN(c3ccccc3F)CC2)c2ccccc21,56*,-2,24,7,14,21,44*,86*
CC(C)c1nnc(NC(=O)CCC(=O)N2CCN(c3ccc(F)cc3)CC2)s1,3,x,-12,12,5,9,x,x
CN(C)c1ccc2nc3ccc(=[N+](C)C)cc-3sc2c1,53*,x,96*,43,x,24,10,x
Cc1ccc(OCCCC(=O)NNC(=O)c2ccccn2)cc1,52*,-2,16,x,x,31,44*,45*
SMILES,Mdm2-MdmX inh,Beta apoptosis,CSC inhib,T cruzi inh,Calb FLC,NLRP3 yeast inh,Mdm2 MdmX conf,FLuc counter
CC(C)c1ccc(/C=C2\SC(=O)N(CC(=O)NC3C=CS(=O)(=O)C3)C2=O)cc1 (centres undefined),77*,8,-5,-22,-18,6,40*,40*
Cc1ccc(C(=O)Sc2cccccc2=O)cc1,100*,34,28,u,-3,15,82*,23
CC(=O)Nc1nc(C)c(-c2csc(Nc3cccc(C(C)=O)c3)n2)s1,82*,0,-7,-11,-5,14,46*,41*
CC(=O)Nc1ccc2[nH]c3ccccc3c2c1,-7,-1,21,3,-4,10,x,x
CS(=O)(=O)c1ccc2nc(NC(=O)Nc3ccc(Cl)cc3)sc2c1,50*,5,x,-1,-2,5,23,x
COc1ccccc1Nc1nc(C)cc(C)n1,-8,x,1,-8,-1,25,x,x
COC(=O)c1cc2nc(-c3ccccc3)cc(C)n2n1,0,-4,-7,-8,-11,11,x,x
O=[N+]([O-])c1ccc2nc(-c3ccccc3)cc(-c3ccccc3)c2c1,8,0,-21,13,4,2,x,x
Cn1c(SCC(=O)N/N=C/c2cc([N+](=O)[O-])ccc2O)nnc1-c1ccccc1,24,8,0,30,-4,22,x,x
COc1ccc(-c2sc3ccc(OC)cc3c2C#Cc2cncn2C)cc1,54*,-7,x,x,x,-5,19,x
CCN(c1ccccc1)S(=O)(=O)c1ccc(Cl)c(NC(=O)Nc2ccc(Cl)cc2C#N)c1,99*,10,9,12,8,7,99*,56*
CCCC(=O)NC(c1ccc2c(c1)OCO2)c1cc(Cl)c2cccnc2c1O (centres undefined),76*,85*,113*,56*,9,9,72*,21
CCCCN(CC)C(=O)CSc1nc2n[nH]c(C)c2c(=N)n1-c1cccc(C)c1,25,12,6,41,-3,8,x,x
O=C(Nc1ccc(Cl)cn1)c1cccc2ccccc12,52*,37,59,-1,-18,11,42*,71*
